# Data: ChEMBL document CHEMBL1159323, “Lignanamides and nonalkaloidal components of Hyoscyamus niger seeds” (J Nat Prod, 2002)
# Tested on: LNCaP
# Experiment: Cytotoxicity against human LNCAP cells after 48 hrs by MTT assay
# Type: functional, cell-based
# In short: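 LNCaP cells (ATCC CRL1740) grown in RPMI with 10% FBS, streptomycin and penicillin at 37 °C, 5% CO2. Seeded 2 × 10^5 cells/well and exposed to a range of compound concentrations for 48 h at 37 °C. MTT was then added for 4 h at 37 °C. Formazan was dissolved in DMSO and absorbance read at 540 nm. IC50 derived; run in triplicate.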
row,SMILES,IC50
1,COc1cc(/C=C(C(=O)NCCc2ccc(O)cc2)\C(=C/c2ccc(O)c(OC)c2)C(=O)NCCc2ccc(O)cc2)ccc1O [CANNABISIN G],76 µM
2,COc1cc(/C=C/C(=O)OCCCCCCCCCCCCCCCCCCCCCCCCOC(=O)/C=C/c2ccc(O)c(OC)c2)ccc1O,> 100 µM
3,CCCCC/C=C\C/C=C\CCCCCCCC(=O)OC(CO)COC(=O)CCCCCCC/C=C/C/C=C/CCCCC (stereo unspecified),> 100 µM
4,COc1cc(/C=C/C(=O)NCCc2ccc(O)cc2)ccc1O [N-TRANS-FERULOYL TYRAMINE],> 100 µM
5,COc1cc([C@@H]2c3cc(O)c(OC)cc3C=C(C(=O)NCCc3ccc(O)cc3)[C@H]2C(=O)NCCc2ccc(O)cc2)ccc1O [CANNABISIN D],81 µM
6,CCCCCCCCCCCCCCCCCC(=O)OCC(O)CO (stereo unspecified) [GLYCERYL MONOSTEARATE],> 100 µM
7,CCCCC/C=C\C/C=C/CCCCCCCC(=O)OCC(O)COC(=O)CCCCCCC/C=C\CCCCCCCC (stereo unspecified),> 100 µM
8,CCCCC/C=C\C/C=C\CCCCCCCC(=O)OCC(O)COC(=O)CCCCCCCCCCCCCCCCCC (stereo unspecified),> 100 µM
9,CCCCC/C=C\C/C=C\CCCCCCCC(=O)OCC(O)CO (stereo unspecified),> 100 µM
10,COc1cc(/C=C(C(=O)NCCc2ccc(O)cc2)/C(=C/c2ccc(O)c(OC)c2)C(=O)NCCc2ccc(O)cc2)ccc1O [HYOSCYAMIDE],> 100 µM
11,COc1cc([C@@H]2Oc3c(OC)cc(/C=C/C(=O)NCCc4ccc(O)cc4)cc3[C@H]2C(=O)NCCc2ccc(O)cc2)ccc1O [GROSSAMIDE],33 µM
